# Measurements from ChEMBL document CHEMBL1649230, “Aryl rhodanines specifically inhibit staphylococcal and enterococcal biofilm formation” (Antimicrob Agents Chemother, 2009).
# Calls of active or inactive are those of the source. No cut-off for these calls is given here.
# Key:
# Staphylococcus aureus [1] = experiment: Antimicrobial activity against Staphylococcus aureus ATCC 35556 assessed as inhibition of bacterial biofilm formation after 18 hrs by broth microdilution method in presence of 5 ug/ml fibrinogen; format: functional
# How it was run: (§1)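 Polystyrene 96-well wells precoated with 100 μl fibronectin or fibrinogen (0–20 μg protein/ml) for 24 h at 4°C. Wells then washed with sterile water. The standard MBIC biofilm assay followed: 0.5× TSB with 1% glucose, 2% DMSO, 18 h at 37°C, crystal violet read at OD600.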
# Staphylococcus aureus [2] = experiment: Antimicrobial activity against Staphylococcus aureus ATCC 35556 assessed as inhibition of bacterial biofilm formation after 18 hrs by broth microdilution method in presence of 10 ug/ml fibrinogen; format: functional; how it was run: as §1
# Enterococcus faecalis [3] = experiment: Antimicrobial activity against vancomycin-resistant Enterococcus faecalis ATCC 51575 assessed as inhibition of bacterial biofilm after 18 hrs by broth microdilution method; format: functional
# How it was run: (§2)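 Biofilm MBIC on tissue culture-treated polystyrene 96-well plates. Twofold dilutions, 0.2 to 100 μM final, with 2% DMSO final. Inoculum was an overnight culture diluted 1:100 (~5 × 10^6 cells/well) in 0.5× TSB plus 1% glucose, grown 18 h at 37°C. Wells washed, heat-fixed 60°C 60 min, stained with 0.06% crystal violet, OD600 read. MBIC is the lowest concentration giving ≥80% inhibition versus untreated; geometric mean of ≥3 experiments.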
# Enterococcus faecalis [4] = experiment: Antimicrobial activity against Enterococcus faecalis ATCC 51575 on medical grade silicone disk assessed as inhibition of bacterial biofilm after 18 hrs by broth microdilution method; format: functional
# Staphylococcus aureus [5] = experiment: Antimicrobial activity against hospital acquired methicillin-resistant Staphylococcus aureus isolate 47263 assessed as inhibition of bacterial biofilm after 18 hrs by broth microdilution method; format: functional; how it was run: as §2
# Staphylococcus aureus [6] = experiment: Antimicrobial activity against community acquired methicillin-susceptible Staphylococcus aureus assessed as inhibition of bacterial biofilm after 18 hrs by broth microdilution method; format: functional
# How it was run: (§3)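 Static biofilm in tissue culture-treated polystyrene 96-well plates in 0.5× TSB with 1% glucose. Overnight culture diluted 1:100 gives about 5 × 10^6 cells/well. Compound 2-fold series, final 0.2–100 μM, 2% DMSO. Incubated 18 h at 37°C. Washed, heat-fixed 60°C for 60 min, stained with 0.06% crystal violet, read at OD600. MBIC is the lowest concentration giving ≥80% inhibition versus untreated. Geometric mean of ≥3 independent experiments.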
# Staphylococcus aureus [7] = experiment: Antimicrobial activity against community acquired Staphylococcus aureus NCTC 8325 assessed as inhibition of bacterial biofilm after 18 hrs by broth microdilution method; format: functional; how it was run: as §3
# Staphylococcus aureus [8] = experiment: Antimicrobial activity against community acquired methicillin-resistant Staphylococcus aureus isolate 24102 assessed as inhibition of bacterial biofilm after 18 hrs by broth microdilution method; format: functional; how it was run: as §2
# Staphylococcus aureus [9] = experiment: Antimicrobial activity against community acquired methicillin-resistant Staphylococcus aureus isolate 22733 assessed as inhibition of bacterial biofilm after 18 hrs by broth microdilution method; format: functional; how it was run: as §2
# Staphylococcus aureus [10] = experiment: Antimicrobial activity against community acquired methicillin-resistant Staphylococcus aureus isolate 38230 assessed as inhibition of bacterial biofilm after 18 hrs by broth microdilution method; format: functional; how it was run: as §2
# Staphylococcus aureus [11] = experiment: Antimicrobial activity against community acquired methicillin-resistant Staphylococcus aureus isolate 49404 assessed as inhibition of bacterial biofilm after 18 hrs by broth microdilution method; format: functional; how it was run: as §2
# Staphylococcus aureus [12] = experiment: Antimicrobial activity against community acquired methicillin-resistant Staphylococcus aureus isolate 44081 assessed as inhibition of bacterial biofilm after 18 hrs by broth microdilution method; format: functional; how it was run: as §2
# [13] = test system: Staphylococcus epidermidis; experiment: Antimicrobial activity against Staphylococcus epidermidis 1457 assessed as inhibition of bacterial biofilm after 18 hrs by broth microdilution method; format: functional; how it was run: as §3
# [14] = test system: Staphylococcus epidermidis; experiment: Antimicrobial activity against coagulase-negative Staphylococcus epidermidis isolate WTBF-47 assessed as inhibition of bacterial biofilm after 18 hrs by broth microdilution method; format: functional; how it was run: as §3
# [15] = test system: Staphylococcus epidermidis; experiment: Antimicrobial activity against coagulase-negative Staphylococcus epidermidis isolate WTBF-40 assessed as inhibition of bacterial biofilm after 18 hrs by broth microdilution method; format: functional; how it was run: as §3
# Enterococcus faecium = experiment: Antimicrobial activity against vancomycin-resistant Enterococcus faecium isolate F1181 assessed as inhibition of bacterial biofilm after 18 hrs by broth microdilution method; format: functional; how it was run: as §2
# Enterococcus gallinarum [16] = experiment: Antimicrobial activity against vancomycin-resistant Enterococcus gallinarum isolate 2392 assessed as inhibition of bacterial biofilm after 18 hrs by broth microdilution method; format: functional; how it was run: as §2
# Escherichia coli = experiment: Antimicrobial activity against Escherichia coli ATCC 25922 assessed as inhibition of bacterial biofilm after 18 hrs by broth microdilution method; format: functional
# How it was run: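 Polystyrene plates with breathable lids in 1× TSB (0.25% glucose), 37°C for 18 h. Biofilms form at the air-liquid interface. Stained with crystal violet, dye eluted with 30% acetic acid, OD read. Compound 2-fold series, final 0.2–100 μM in 2% DMSO. MBIC taken at ≥80% inhibition versus untreated. Geometric mean of ≥3 experiments.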
# Staphylococcus aureus [17] = experiment: Antimicrobial activity against community-acquired Staphylococcus aureus MW2 on medical grade silicone disk assessed as inhibition of bacterial biofilm after 18 hrs by broth microdilution method; format: functional
# Enterococcus gallinarum [18] = experiment: Antimicrobial activity against vancomycin-resistant Enterococcus gallinarum isolate 2392 on medical grade silicone disk assessed as inhibition of bacterial biofilm after 18 hrs by broth microdilution method; format: functional
# How it was run: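 Medical-grade silicone disks glued to 24-well plate bottoms. Compound added to a 1:100 overnight-culture inoculum (0.5× TSB, 1% glucose) at 2% DMSO final; ≥3 wells each, ~18 h at 37°C. Washed with water, heat-fixed 60°C 60 min, stained with 0.06% crystal violet, eluted with 30% acetic acid, OD600 read. Repeated ≥3 times.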
# Staphylococcus aureus [19] = experiment: Antimicrobial activity against Staphylococcus aureus ATCC 35556 assessed as inhibition of bacterial biofilm formation after 18 hrs by broth microdilution method in presence of 1 ug/ml fibronectin; format: functional; how it was run: as §1
# Enterococcus faecalis [20] = experiment: Antimicrobial activity against Enterococcus faecalis isolate F177 on medical grade silicone disk assessed as inhibition of bacterial biofilm after 18 hrs by broth microdilution method
# Staphylococcus aureus [21] = experiment: Antimicrobial activity against hospital acquired methicillin-resistant Staphylococcus aureus isolate 58336 assessed as inhibition of bacterial biofilm after 18 hrs by broth microdilution method; format: functional; how it was run: as §2
# Staphylococcus aureus [22] = experiment: (§4) Antimicrobial activity against Staphylococcus aureus ATCC 35556 assessed as inhibition of primary adhesion of bacterial biofilm to polystyrene surface under static condition at MBIC after 30 mins by fluorescence emission using BaclLight Live Dead stain; format: functional, organism-based
# How it was run: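 Mid-log S. aureus ATCC 35556 (OD600 0.5) grown in TSB at 37°C, washed, resuspended in PBS. Compound added (0× to 8× MBIC, 2% DMSO). Suspension placed on tissue culture-treated polystyrene or PVC 96-well plates (eight wells per level) or silicone disks in 24-well plates (three wells). Incubated 30 min at 37°C, then washed. BacLight Live/Dead fluorescence read (ex 485, em 530 nm). Result given as fraction adherent versus untreated.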
# Staphylococcus aureus [23] = experiment: as §4, with “condition pretreated with 4 times compound” for “condition at”, “MBIC for 30 mins measured” for “MBIC”; format: functional
# How it was run: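 PBS suspension of mid-log S. aureus ATCC 35556 exposed to compound in tubes for 30 min at 37°C. Cells centrifuged to remove free compound and resuspended in PBS at the original density. They were then placed on tissue culture-treated polystyrene for 30 min at 37°C. Wells washed, BacLight Live/Dead fluorescence read (ex 485, em 530 nm). Fraction adherent calculated versus untreated.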
SMILES,MBIC (Staphylococcus aureus [1]),MBIC (Staphylococcus aureus [2]),MBIC (Enterococcus faecalis [3]),MBIC (Staphylococcus aureus [5]),MBIC (Staphylococcus aureus [6]),MBIC (Staphylococcus aureus [7]),MBIC (Staphylococcus aureus [9]),MBIC (Staphylococcus aureus [10]),MBIC (Staphylococcus aureus [11]),MBIC (Staphylococcus aureus [12]),MBIC [13],MBIC [14],MBIC [15],MBIC (Enterococcus faecium),MBIC (Enterococcus gallinarum [16]),MBIC (Escherichia coli),MBIC90 (Staphylococcus aureus [17]),MBIC90 (Enterococcus gallinarum [18]),MBIC (Staphylococcus aureus [19]),MBIC90 (Enterococcus faecalis [20]),further results
C=CCOc1cc(/C=C2\SC(=S)N(c3ccc(F)cc3)C2=O)ccc1O,3.125 µM,3.125 µM,35.4 µM,8.8 µM,10.5 µM,14.9 µM,100 µM,35.4 µM,15.7 µM,39.7 µM,29.7 µM,29.7 µM,50 µM,>=100 uM,>=100 uM,>=100 uM,100 µM,100 µM,3.125 µM,100 µM,MBIC90 (Enterococcus faecalis [4]): 100 µM; MBIC (Staphylococcus aureus [8]): 100 µM
CCOc1cc(/C=C2\SC(=S)N(c3cccc(F)c3)C2=O)ccc1O,6.25 µM,6.25 µM,63 µM,8.8 µM,14.9 µM,25 µM,70.7 µM,–,–,–,50 µM,42 µM,59.5 µM,>=100 uM,50 µM,>=100 uM,70.7 µM,>=100 uM,6.25 µM,>=100 uM,MBIC (Enterococcus faecalis [4]): 63 µM; MBIC (Staphylococcus aureus [21]): 10.5 µM
CCOc1cc(/C=C2\SC(=S)N(c3ccc(F)cc3)C2=O)ccc1O,3.125 µM,3.125 µM,–,8.8 µM,14.9 µM,25 µM,50 µM,50 µM,63 µM,79.4 µM,42 µM,29.7 µM,50 µM,>=100 uM,84.1 µM,>=100 uM,79.4 µM,>=100 uM,3.125 µM,>=100 uM,MBIC (Enterococcus faecalis [4]): 29.7 µM; MBIC (Staphylococcus aureus [21]): 10.5 µM; inhibition (Staphylococcus aureus [22]): Active; inhibition (INH) (Staphylococcus aureus [23]): >=80%
CCOc1cc(/C=C2\SC(=S)N(c3cccnc3)C2=O)ccc1O,12.5 µM,12.5 µM,21 µM,–,12.5 µM,12.5 µM,–,19.8 µM,31.5 µM,25 µM,12.5 µM,12.5 µM,35.4 µM,>=100 uM,–,>=100 uM,25 µM,–,12.5 µM,19.8 µM,MBIC90 (Enterococcus faecalis [4]): 19.8 µM; MBIC (Staphylococcus aureus [21]): 14.9 µM; MBIC (Staphylococcus aureus [8]): 19.8 µM; inhibition (Staphylococcus aureus [22]): Active; inhibition (INH) (Staphylococcus aureus [23]): >=80%
